Active and inactive are the calls of the source. The calls are words filed in the database; no cut-off is given here.
Experiments:
[1] = Inhibition of monoamino oxidase B from F344/N rat brain cortex
[2] = Lipophilicity, log P of the compound; format: physicochemical; details: octanol/water
T20 = assay: Inhibition of gamma secretase in T20 cells assessed as amyloid precursor protein cleavage at 10 uM after 24 hrs by luciferase reporter gene assay; format: cell-based; design: scale not given: the % may be the effect or the level left
How it was run: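 T20 cells (stable C99-luciferase reporter line, kept in hygromycin/blasticidin/zeocin medium) plated 2 × 10⁴/well and held 24 h at 37 °C. Compounds added at 10 µM final with tetracycline 1 µg/ml for 24 h at 37 °C. Luminescence read with Steady-Glo reagent as fold luciferase activation versus DMSO; triplicates.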

[3] = molecular target: Mitogen-activated protein kinase; ERK1/ERK2 (Homo sapiens) (UniProt P27361+P28482); assay: Activation of ERK1/2 in T20 cells at 10 uM relative to nontreated cells; format: cell-based
How it was run: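 T20 cells plated at 5 × 10⁵/well, grown 18 h at 37 °C, then 18 h with tetracycline 1 µg/ml. Medium switched to DMEM with 0.5% FBS and compounds added at 10 µM. Lysis in Tris-HCl pH 8.0 buffer with Triton X-100 and inhibitors; 50 lg protein run on 12% SDS-PAGE and immunoblotted for phospho-ERK1/2 and total ERK1/2. Read-out p-ERK/ERK % of untreated; three experiments.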

[4] = Increase in sAPP alpha secretion in gamma-30 cells; format: functional, cell-based
How it was run: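 Conditioned media from c-30 cells (full-length APP with human PS1, Aph-1a2, Pen-2), normalised to lysate protein content. Immunoprecipitated with rabbit polyclonal anti-Ab1–17, separated by SDS–PAGE and Western blotted with mouse monoclonal 6E10 to detect sAPPa.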

Sequence of Mitogen-activated protein kinase; ERK1/ERK2 (Homo sapiens) (P27361 whole entry, looked up): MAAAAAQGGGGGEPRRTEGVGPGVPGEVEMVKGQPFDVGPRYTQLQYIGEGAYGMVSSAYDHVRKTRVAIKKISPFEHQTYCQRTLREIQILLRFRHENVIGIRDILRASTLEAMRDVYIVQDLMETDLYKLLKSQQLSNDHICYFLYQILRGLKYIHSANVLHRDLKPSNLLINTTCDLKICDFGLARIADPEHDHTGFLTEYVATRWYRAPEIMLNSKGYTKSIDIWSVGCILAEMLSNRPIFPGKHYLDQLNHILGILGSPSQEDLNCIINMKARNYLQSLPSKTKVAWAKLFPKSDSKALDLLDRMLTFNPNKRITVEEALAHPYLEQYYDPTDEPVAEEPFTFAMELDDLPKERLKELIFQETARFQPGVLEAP
Sequence of Mitogen-activated protein kinase; ERK1/ERK2 (Homo sapiens) (P28482 whole entry, looked up): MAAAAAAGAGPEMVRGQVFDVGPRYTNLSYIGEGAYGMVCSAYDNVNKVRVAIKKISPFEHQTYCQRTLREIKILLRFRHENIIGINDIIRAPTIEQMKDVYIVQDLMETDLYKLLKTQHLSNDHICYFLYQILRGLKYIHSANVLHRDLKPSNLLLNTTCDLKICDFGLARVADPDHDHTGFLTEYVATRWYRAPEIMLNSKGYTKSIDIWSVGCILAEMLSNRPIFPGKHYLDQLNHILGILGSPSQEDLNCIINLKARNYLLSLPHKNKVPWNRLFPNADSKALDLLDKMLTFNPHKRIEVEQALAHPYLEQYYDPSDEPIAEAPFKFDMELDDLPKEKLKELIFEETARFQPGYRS

## C#CCN1CCc2ccc(OC(=O)N(C)CC)cc2C1
[1]
  IC50: 21.5 µM
[2]
  logP: 2.25

## O=C(Oc1ccc2c(c1)CN(CC1CC1)CC2)N1CCCC1
[1]
  IC50: 14.9 µM
[2]
  logP: 2.67

## O=C(Oc1ccc2c(c1)CN(CC1CC1)CC2)N1CCOCC1
T20
  Activity: 35%
[1]
  IC50: 18.5 µM
[2]
  logP: 2.29
[3]
  Activity: 138%
[4]
  Activity: Active

## C#CCN1CCc2ccc(OC(=O)N3CCCC3)cc2C1
[1]
  IC50: 13.9 µM
[2]
  logP: 2.23

## C#CCN1CCc2ccc(OC(=O)N3CCCCC3)cc2C1
[1]
  IC50: 15.7 µM
[2]
  logP: 2.63

## C#CCN[C@@H]1CCc2ccccc21 [RASAGILINE]
[1]
  IC50: 2.1 µM
[2]
  logP: 2.29
[3]
  Activity: 131%

## CCN(C)C(=O)Oc1ccc2c(c1)CN(CC1CC1)CC2
T20
  Activity: 35%
[1]
  IC50: 12.8 µM
[2]
  logP: 2.69
[3]
  Activity: 131%
[4]
  Activity: Active

## C#CCN1CCc2ccc(OC(=O)N3CCOCC3)cc2C1
[1]
  IC50: 18.7 µM
[2]
  logP: 1.57

## O=C(Oc1ccc2c(c1)CN(CC1CC1)CC2)N1CCCCC1
T20
  Activity: 35%
[1]
  IC50: 11.6 µM
[2]
  logP: 3.09
[3]
  Activity: 155%
[4]
  Activity: Active
